Ends that are not written are not given here.

In one data set the target is T1, Elastase 2A (CEL2A) (Homo sapiens, UniProt P08217).
T1 sequence (P08217 29-269): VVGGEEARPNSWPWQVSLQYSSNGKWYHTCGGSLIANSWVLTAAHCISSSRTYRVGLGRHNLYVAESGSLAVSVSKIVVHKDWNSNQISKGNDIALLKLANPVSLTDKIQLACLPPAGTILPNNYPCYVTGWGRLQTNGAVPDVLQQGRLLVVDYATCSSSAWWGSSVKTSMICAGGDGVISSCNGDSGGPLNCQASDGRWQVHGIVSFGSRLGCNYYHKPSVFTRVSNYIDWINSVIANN
Nature of the data set: 33-mer, 19-mer and 13-mer hydrolysis by purified human fecal elastase 2A. The class given is in vitro ADME. Particulars: for extent of degradation by CEL2A: PBS pH 7.3, 37 °C, 60 min, RP-HPLC UV 215 nm. In outline:
(§1)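 Purified human fecal enzyme (3.4 µL of 0.8 mg/mL) was incubated with 33-, 19- or 13-mer gliadin peptide (4.7 µL of 60 µM) in PBS pH 7.3 (40 µL total) at 37 °C for 60 min (also 24 h). Reactions were stopped by boiling for 10 min, then filtered. Read-out: C18 RP-HPLC, 0.1% TFA water-to-acetonitrile gradient over 20 min, UV 215 nm. Controls: enzyme boiled 15 min; peptide alone.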

Data set [1] can be described thus: Peptide hydrolysis by fecal protein extracts of celiac disease. The class given is in vitro ADME, human. Particulars: for extent of degradation by CD fecal samples, 24 h: fecal extracts of CD patients, 24-h incubation (not shown). The gist of the method:
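Stools from treated celiac patients (Marsh III at diagnosis, gluten-free diet, no antibiotics for a month) were stored at −80 °C. They were homogenized in 10 mM Tris-HCl pH 7.5, and the 35–65% ammonium sulfate fraction was desalted. Extract (3.4 µL of 0.8 mg/mL) plus peptide (4.7 µL of 60 µM) in PBS pH 7.3 ran 60 min or 24 h at 37 °C. Read-out: C18 RP-HPLC, UV 215 nm.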

Data set [2] addresses T2, carboxypeptidase A1 (CBPA1) (Homo sapiens, UniProt P15085).
T2 sequence (P15085 111-419): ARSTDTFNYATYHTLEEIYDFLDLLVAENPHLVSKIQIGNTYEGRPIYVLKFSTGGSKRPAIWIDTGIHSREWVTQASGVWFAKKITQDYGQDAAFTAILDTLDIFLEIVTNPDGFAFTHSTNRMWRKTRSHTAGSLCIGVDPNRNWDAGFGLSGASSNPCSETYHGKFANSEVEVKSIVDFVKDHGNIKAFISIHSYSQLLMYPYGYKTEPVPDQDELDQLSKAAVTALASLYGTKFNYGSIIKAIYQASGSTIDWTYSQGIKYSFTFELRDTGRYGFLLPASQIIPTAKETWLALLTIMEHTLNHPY
It is filed as in vitro ADME. The settings on record: for extent of degradation by CBPA1: purified CBPA1, PBS pH 7.3, 37 °C, 60 min, RP-HPLC UV 215 nm. The gist of the method: as §1

Another data set has as its system CEL2A, CBPA1, and CEL3B. In words: 33-mer hydrolysis with CEL2A, CBPA1 and CEL3B added together. It is filed as in vitro ADME, human. Particulars: CBPA1 and CEL3B added simultaneously or sequentially, 60 min (not shown).
The target of a further data set is T3, Elastase 3B (CEL3B) (Homo sapiens, UniProt P08861).
T3 sequence (P08861 29-270): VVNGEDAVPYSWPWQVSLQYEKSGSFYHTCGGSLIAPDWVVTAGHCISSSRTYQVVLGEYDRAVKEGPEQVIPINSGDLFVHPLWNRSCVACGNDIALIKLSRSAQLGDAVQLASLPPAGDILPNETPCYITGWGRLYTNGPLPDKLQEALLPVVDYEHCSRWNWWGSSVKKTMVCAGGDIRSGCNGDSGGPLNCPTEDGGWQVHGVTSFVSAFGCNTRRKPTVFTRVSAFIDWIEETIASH
Nature of the data set: 33-mer, 19-mer and 13-mer hydrolysis by purified human fecal elastase 3B. It is filed as in vitro ADME. In outline: as §1

For a further data set, the system named is gluten and gliadin. Nature of the data set: Glutenase and gliadinase activity of commercial proteases. It is filed as biochemical. The settings on record: bioassay on MCG-1 gluten agar plates and gliadin zymography.
Where [3] appears, read: 37 °C, 24-h incubation (not shown).

In the case of LGQQQPFPPQQPY [13-mer], the “extent of degradation by CEL2A” value on Elastase 2A (CEL2A) is “fully degraded”. Moreover, the “extent of degradation by CD fecal samples, 24 h” value in data set [1] is given as “completely degraded”. Further, the “extent of degradation by CBPA1” value in data set [2] is “fully degraded”.
With LGQQQPFPPQQPYPQPQPF [19-mer], the “extent of degradation by CEL2A” value on Elastase 2A (CEL2A) is given as “fully degraded”. Moreover, the “extent of degradation by CD fecal samples, 24 h” value in data set [1] is listed as “completely degraded”. Further, in data set [2], the “extent of degradation by CBPA1” value was “fully degraded”.
As to “LQLQPFPQPQLPYPQPQLPYPQPQLPYPQPQPF [33-mer]”, the “change of degradation when all 3 enzymes are added” value in the data set on CEL2A, CBPA1, and CEL3B is recorded as “did not increase”. Besides, the “extent of degradation by CEL2A after 24 h” value on Elastase 2A (CEL2A) (setting [3]) is recorded as “not completely degraded”. Besides, the “extent of degradation by CEL2A” value on Elastase 2A (CEL2A) was “not completely degraded”. For the same molecule, the “extent of degradation by CEL3B after 24 h” value on Elastase 3B (CEL3B) (setting [3]) is reported as “not completely degraded”. At Elastase 3B (CEL3B) (PBS pH 7.3, 37 °C, 60 min, RP-HPLC UV 215 nm), the “extent of degradation by CEL3B” value is on record as “not completely degraded”. In data set [1] (fecal extracts of CD patients versus NCD volunteers, 37 °C, 60 min, HPLC), the “degradation in CD patients relative to NCD samples (higher by)” value was determined as 37%. In data set [1], the “extent of degradation by CD fecal samples, 24 h” value is “incomplete”. The “extent of degradation by CBPA1 after 24 h” value in data set [2] (purified CBPA1, 37 °C, 24-h incubation (not shown)) is “not completely degraded”. Also, in data set [2], the “extent of degradation by CBPA1” value is on record as “not completely degraded”.
Take “porcine elastase: commercial protease (3.4.21.36) from Sigma”: the “hydrolytic activity against gluten and gliadin” value (“hydrolytic activity” for short) in the data set on gluten and gliadin was “showed hydrolytic activity”.

B1: recombinant rat carboxypeptidase A1: commercial protease (3.4.17.1) from MyBioSource (protein, UniProt P00731 111-419, looked up)
Carboxypeptidase A1: ALSTDSFNYATYHTLDEIYEFMDLLVAEHPQLVSKIQIGNTFEGRPIHVLKFSTGGTNRPAIWIDTGIHSREWVTQASGVWFAKKITKDYGQDPTFTAVLDNMDIFLEIVTNPDGFAYTHKTNRMWRKTRSHTQGSLCVGVDPNRNWDAGFGMAGASSNPCSETYRGKFPNSEVEVKSIVDFVTSHGNIKAFISIHSYSQLLLYPYGYTSEPAPDQAELDQLAKSAVTALTSLHGTKFKYGSIIDTIYQASGSTIDWTYSQGIKYSFTFELRDTGLRGFLLPASQIIPTAEETWLALLTIMDHTVKHPY
As to B1, the “hydrolytic activity” value with gluten and gliadin is “showed hydrolytic activity”.

B2: recombinant bovine chymotrypsin-like elastase family member 2A: commercial protease (3.4.21.71) from MyBioSource (protein, UniProt Q29461 29-269, looked up)
Chymotrypsin-like elastase …: VVGGEDARPNSWPWQVSLQYSSSGQWRHTCGGSLIEQNWVLTAAHCISSSRTYRVVVGRQSLSTVESGSLTIAVSKSVIHEKWNSNQLAQGNDIALLKLASSVPLTDKIQLGCLPAAGTILPNNYVCYVTGWGRLQSNGALPDILQQGKLLVVDYATCSNPSWWGSTVKTNMICAGGDGVTSSCNGDSGGPLNCQAANRQWQVHGIVSFGSSLGCNYYRKPSVFTRVSNYNDWISSVIENN
Turning to B2, the “hydrolytic activity” value in the data set on gluten and gliadin is reported as “showed hydrolytic activity”.

B3: recombinant mouse chymotrypsin-like elastase family member 3B: commercial protease (3.4.21.70) from MyBioSource (protein, UniProt Q9CQ52 28-269, looked up)
Chymotrypsin-like elastase …: VVNGEEAVPHSWPWQVSLQYEKDGSFHHTCGGSLITPDWVLTAGHCISTSRTYQVVLGEHERGVEEGQEQVIPINAGDLFVHPKWNSMCVSCGNDIALVKLSRSAQLGDAVQLACLPPAGEILPNGAPCYISGWGRLSTNGPLPDKLQQALLPVVDYEHCSRWNWWGLSVKTTMVCAGGDIQSGCNGDSGGPLNCPADNGTWQVHGVTSFVSSLGCNTLRKPTVFTRVSAFIDWIEETIANN
As to B3, the “hydrolytic activity” value with gluten and gliadin is reported as “showed hydrolytic activity”.

The values above are taken from article PMC5485308 (Molecular Metabolism, 2017).
